Assay outcomes as filed in PubChem.
HSV replic up = enhancers of HSV replication in host cells, fold increase, host cell viability; HSV replication augmentation in cells; maximum fold increase; 0.005% of 220,000 active; in the data active = maximum fold increase above about 1.5; inconclusive = no clear call, values can overlap the other calls; tested in PC3 cells
STAT3 activator = IL-6 driven STAT3 reporter potentiators, primary screen, U3A cells, luciferase, luminescence, MLSCN library. IL-6 STAT3-luciferase reporter; 100% = signal with IL-6 EC80 alone. activation (% of control), % at 5.6 µM. 0.91% of 190,000 active;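 active = activation above the screen-wide mean of compound activation plus 3 SD, cut at about 130% in these data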;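 note: 0% = background luminescence of wells with medium and substrate only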
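Detection: reporter luminescence signal / Assay system: STAT1-lacking human U3A cells, STAT3 luciferase reporter / Incubation: compound pre-incubation 1 h before IL-6, then 6 h stimulation at 37 °C / Control set: IL-6-only high control / Read-out: % activation relative to IL-6 control / Probe or stimulus: Interleukin-6, 33 ng/mL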
STAT1 activator = STAT1 signaling activators, primary screen, cell-based, HTS, luciferase reporter; activation (% of control), % at 5.5 µM; 2.6% of 200,000 active; NIH 3T3 STAT1-luciferase reporter, IFN-gamma, luminescence; 100% = IFN-gamma alone, no compound; AID 932, 2007;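 active = activation above the screen-wide mean activation plus 3 SD, cut at about 130% in these data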;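 note: raw ratio to IFN-gamma control signal so 100% means no change and 0% no light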
Cl transport mod = KCC2 cotransporter modulators, thallium flux, primary screen, cell-based, HEK293 KCC2, FluoZin-2 fluorescence, MLSMR; Solute carrier family 12 member 5 (Homo sapiens), Q9H2X9; KCC2 cells, thallium flux FluoZin-2 fluorescence; B-score of Tl+ flux slope (higher = more flux/activation; lower = inhibition) at 10 µM; 2.2% of 190,000 active; AID 1456, 2008;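 active = thallium flux slope and its plate-corrected score both differing from the plate sample mean at a set confidence after two filtering rounds, in either direction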;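 note: slope of fluorescence scaled to starting intensity during 10 to 20 s after thallium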
Target sequence (Q9H2X9 whole entry, looked up): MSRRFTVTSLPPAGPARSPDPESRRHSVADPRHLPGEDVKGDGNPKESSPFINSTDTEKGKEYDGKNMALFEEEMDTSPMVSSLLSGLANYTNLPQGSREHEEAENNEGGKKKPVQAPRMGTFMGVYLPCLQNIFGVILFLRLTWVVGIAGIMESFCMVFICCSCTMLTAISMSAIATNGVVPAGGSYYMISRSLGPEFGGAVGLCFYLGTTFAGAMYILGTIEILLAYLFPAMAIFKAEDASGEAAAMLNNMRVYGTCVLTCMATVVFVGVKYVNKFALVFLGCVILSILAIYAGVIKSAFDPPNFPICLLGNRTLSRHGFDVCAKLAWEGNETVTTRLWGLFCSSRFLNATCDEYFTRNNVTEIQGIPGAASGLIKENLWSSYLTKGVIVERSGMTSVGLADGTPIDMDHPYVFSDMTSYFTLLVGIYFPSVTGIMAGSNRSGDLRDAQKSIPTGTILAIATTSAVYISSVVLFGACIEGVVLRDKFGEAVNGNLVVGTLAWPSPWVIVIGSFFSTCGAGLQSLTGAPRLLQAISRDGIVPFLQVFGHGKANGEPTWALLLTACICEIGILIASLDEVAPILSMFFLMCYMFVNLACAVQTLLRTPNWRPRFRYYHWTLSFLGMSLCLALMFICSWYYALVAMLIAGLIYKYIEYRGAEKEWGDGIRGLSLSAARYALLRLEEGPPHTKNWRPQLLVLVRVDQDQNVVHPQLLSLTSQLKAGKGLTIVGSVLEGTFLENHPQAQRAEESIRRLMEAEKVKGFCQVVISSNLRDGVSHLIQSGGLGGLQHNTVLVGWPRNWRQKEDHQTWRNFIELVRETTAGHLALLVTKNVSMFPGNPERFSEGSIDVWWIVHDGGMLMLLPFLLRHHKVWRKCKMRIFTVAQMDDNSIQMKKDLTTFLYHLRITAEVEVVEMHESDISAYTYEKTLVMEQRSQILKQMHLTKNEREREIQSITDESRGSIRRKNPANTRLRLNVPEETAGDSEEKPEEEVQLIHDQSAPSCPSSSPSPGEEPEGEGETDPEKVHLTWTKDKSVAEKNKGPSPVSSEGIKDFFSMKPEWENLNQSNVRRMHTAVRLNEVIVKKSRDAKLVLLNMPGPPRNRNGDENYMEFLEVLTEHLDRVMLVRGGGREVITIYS
STAT1 blocker = STAT1 signaling inhibitors, primary screen, cell-based, HTS, luciferase reporter | 0.35% of 200,000 active | inhibition, % at 5.5 µM | NIH 3T3 STAT1-luciferase reporter, IFN-gamma, luminescence | AID 920, 2007;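 active = inhibition above a set limit, the mean inhibition across all tested compounds plus 3 SD, cut at about 34% in these data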;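 note: 0% = IFN-gamma with DMSO and 100% = IFN-gamma with 300 µM nifuroxazide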
STAT3 inh = IL-6 driven STAT3 reporter inhibitors, primary screen, U3A cells, luciferase, luminescence, MLSCN library. IL-6 STAT3-luciferase reporter; host cell line lacks STAT1. inhibition, % at 5.5 µM. 0.89% of 190,000 active;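 active = inhibition above the mean inhibition across all screened compounds plus 3 SD, cut at about 44% in these data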;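 note: 0% = DMSO only wells and 100% = 100 µM nifuroxazide control wells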
KCC2 secondary = KCC2 modulators in sodium-free buffer, confirmation, cell-based, HEK293 KCC2, thallium flux, secondary assay | FluoZin2 fluorescence; stronger effect = higher value | normalised thallium flux (F/F0 slope) at 10 µM | 15% of 3,700 active | shares compounds with Cl transport mod | AID 1713, 2009;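 active = thallium flux slope above the same plate's solvent-only control mean plus 3 SD; inconclusive = the two replicate wells disagree; inactive = no significant difference from solvent-only control wells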
KCC2 bumet counter = thallium flux persisting under bumetanide in KCC2 cells, confirmation, counter-screen for KCC2 modulator project, cell-based, HEK293 KCC2, FluoZin2, secondary assay 3; AID 1714, 2009; HEK293-KCC2 + bumetanide/ouabain; stronger effect = higher value; normalized thallium flux at 10 µM; shares compounds with Cl transport mod; 49% of 3,700 active;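 active = thallium entry rate above the same plate's blocked-transporter control wells by more than 3 SD; inconclusive = the two repeat wells disagree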;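 note: raw slope of fluorescence over initial fluorescence between 10 and 20 s after thallium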
KCC2 sec2 = KCC2 modulators without ouabain present, confirmation, cell-based, HEK293 KCC2, thallium flux, FluoZin2, secondary assay 2 | thallium flux FluoZin2 fluorescence; actives lie on both sides; F/F0 rise rate, 10–20 s post-thallium | normalized thallium flux at 10 µM | shares compounds with Cl transport mod | AID 1715, 2009 | 23% of 3,700 active;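 active = thallium flux slope more than 3 SD above or below the plate's solvent-only control mean, mostly below; inconclusive = the two repeat wells disagreed; inactive = no significant shift from solvent-only controls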;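 note: raw slope with 0.1% DMSO as baseline and bumetanide as block control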
HEK counter1 = thallium flux modulation in parental HEK cells, confirmation, counter-screen for KCC2 modulator project, cell-based, counterscreen 1. shares compounds with Cl transport mod. HEK293 parental cells, thallium flux FluoZin2, ouabain; baseline-ratio fluorescence slope, 10–20 s after thallium. thallium flux rate (normalised fluorescence) at 10 µM. 46% of 3,700 active;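 active = thallium flux rate significantly above the same plate's solvent-only control wells, beyond their mean plus 3 SD; inconclusive = the two replicate wells gave conflicting results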
KCC2 retest ouab = KCC2 inhibitors and activators, ouabain retest, confirmation, HEK-KCC2 cells; shares compounds with Cl transport mod; HEK293-KCC2, thallium flux FluoZin2 fluorescence; bidirectional: low = inhibitor, high = activator; raw Tl+ flux slope (below DMSO = inhibition, above = activation) at 10 µM; 48% of 3,700 active; AID 1717, 2009;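 active = thallium flux slope beyond 3 SD from same-plate DMSO control mean in most replicates, usually higher, sometimes lower; inconclusive = repeat tests gave conflicting results; inactive = no significant difference from controls in most replicates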;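 note: slope of initial-normalized fluorescence between seconds 10 and 20 after thallium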
HEK293 Tl flux2 = native HEK Tl+ uptake effects, second counter-screen – HEK cells, counterscreen 2, counter-screen for KCC2 modulator project, confirmation; thallium flux slope at 10 µM; AID 1718, 2009; 33% of 3,700 active; HEK293 parental, thallium flux FluoZin-2 fluorescence slope; shares compounds with Cl transport mod;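 active = thallium flux slope above the same plate's solvent-control mean plus 3 SD in both duplicate wells; inconclusive = duplicate wells that disagreed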;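 note: run without ouabain in cells lacking the KCC2 cotransporter; slope of fluorescence scaled to its starting value between 10 and 20 s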
* = called active by the depositor. Shown are actives, neighbours in structure and some others; about 5.5% of the full set was active somewhere.

Screening CCOc1ccc(NC(=O)CSc2nnc(CCNC(=O)c3ccc(OC)cc3)n2CC)cc1 returned STAT3 activator 109, STAT1 activator 102, STAT1 blocker -2, STAT3 inh -7, KCC2 secondary 0.011, KCC2 bumet counter inconclusive, KCC2 sec2 0.035, HEK counter1 0.0077, KCC2 retest ouab 0.022 and HEK293 Tl flux2 inconclusive.
For O=C(Cn1cnc2c(nnn2Cc2ccc(F)cc2)c1=O)NCc1ccco1 the results were HSV replic up inactive, STAT3 activator 118, STAT1 activator 97, Cl transport mod -4.5*, STAT1 blocker 3, STAT3 inh -17, KCC2 secondary 0.0069, KCC2 bumet counter 0.0048, KCC2 sec2 0.024*, HEK counter1 0.0075, KCC2 retest ouab 0.017* and HEK293 Tl flux2 0.01.
Screening CCOC(=O)Cn1c2ccccc2n2nc(CCC(=O)O)c(=O)nc12 returned HSV replic up inactive, STAT3 activator 95, STAT1 activator 90, Cl transport mod -0.064, STAT1 blocker 9 and STAT3 inh 12.
For O=C(Nc1ccc2c(c1)nc1n2CCOC1)c1ccco1 the results were HSV replic up inactive, STAT3 activator 99, STAT1 activator 121, Cl transport mod -0.17, STAT1 blocker -23 and STAT3 inh 5.
Screening Cc1ccc(C)c(S(=O)(=O)N/N=C2/CCCc3ccccc32)c1 returned HSV replic up inactive, STAT3 activator 99, STAT1 activator 94, Cl transport mod -0.36, STAT1 blocker 7 and STAT3 inh 2.
Screening COc1cccc2sc(Nc3nnc(-c4ccccc4Cl)o3)nc12 returned HSV replic up inactive, STAT3 activator 129, STAT1 activator 105, Cl transport mod 80*, STAT1 blocker -5, STAT3 inh -35, KCC2 secondary 0.044*, KCC2 bumet counter 0.13*, KCC2 sec2 0.099*, HEK counter1 inconclusive, KCC2 retest ouab 0.1* and HEK293 Tl flux2 0.11*.
For CC1CCc2sc(-c3n[nH]c(=S)o3)cc2C1 (centres undefined) the results were HSV replic up inactive, STAT3 activator 101, STAT1 activator 96, Cl transport mod 39*, STAT1 blocker 5, STAT3 inh -1, KCC2 secondary 0.021*, KCC2 bumet counter 0.1*, KCC2 sec2 0.032, HEK counter1 0.03*, KCC2 retest ouab 0.053* and HEK293 Tl flux2 0.015*.
For O=C(NC1CCCCC1)c1ccc(CN2CCOCC2)cc1 the results were HSV replic up inactive, STAT3 activator 96, STAT1 activator 103, Cl transport mod -2.8*, STAT1 blocker -3, STAT3 inh 10, KCC2 secondary 0.0098, KCC2 bumet counter 0.0066, KCC2 sec2 0.034, HEK counter1 0.0078, KCC2 retest ouab 0.022 and HEK293 Tl flux2 0.011.
O=c1oc2ccccc2c(NCc2cccc(F)c2)c1[N+](=O)[O-] was read as HSV replic up inactive, STAT3 activator 94, STAT1 activator 102, STAT1 blocker -2, STAT3 inh 11, KCC2 secondary 0.0074, KCC2 bumet counter 0.0057, KCC2 sec2 0.03, HEK counter1 0.0066, KCC2 retest ouab 0.022* and HEK293 Tl flux2 0.01.
Cc1cccc(NC(=S)N/N=C/c2cccn2Cc2ccc(F)cc2)c1 was read as HSV replic up inactive, STAT3 activator 97, STAT1 activator 90, Cl transport mod 6.3*, STAT1 blocker 11, STAT3 inh 12, KCC2 secondary 0.0054, KCC2 bumet counter 0.0088*, KCC2 sec2 inconclusive, HEK counter1 0.0081, KCC2 retest ouab 0.02 and HEK293 Tl flux2 0.01.
COC(=O)c1ccc(NC(=S)NN2CCCCC2c2cccnc2)cc1 (centres undefined) was read as HSV replic up inactive and Cl transport mod -0.9.
Cn1nnc(NCc2cc(Br)ccc2OCc2ccccc2F)n1 was read as HSV replic up inactive, STAT3 activator 110, STAT1 activator 101, Cl transport mod -4.1*, STAT1 blocker -3, STAT3 inh -7, KCC2 secondary 0.0053, KCC2 bumet counter 0.0031*, KCC2 sec2 0.024*, HEK counter1 0.006*, KCC2 retest ouab 0.013* and HEK293 Tl flux2 0.0095.
For NS(=O)(=O)c1ccc(CCn2c(=S)[nH]c3ccc(F)cc3c2=O)cc1 the results were HSV replic up inactive, STAT3 activator 86, STAT1 activator 98, Cl transport mod 3.1*, STAT1 blocker 2, STAT3 inh 18, KCC2 secondary inconclusive, KCC2 bumet counter 0.0072, KCC2 sec2 0.03, HEK counter1 0.0093*, KCC2 retest ouab 0.02 and HEK293 Tl flux2 0.011*.
